Screens from PubChem BioAssay.
Rows were chosen to be rich in hits. Some 3.5% of all compounds tested hit in one or more screens of this group.
MrgX1 agonist: agonists of human MrgX1 receptor, primary screen, HEK293 cells, Fluo-4 calcium flux; Mas-related G-protein coupled receptor member X1 (Homo sapiens), Q96LB2; Fluo-4 calcium fluorescence, agonist mode; hits give high values; B-score at 10 µM; 310,000 tested, 0.44% active; AID 588627, 2011;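 active means calcium response B-score plate-corrected fluorescence ratio at least 3 library SD, with starting fluorescence B-score inside 5 SD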
Target sequence (Q96LB2 whole entry, looked up): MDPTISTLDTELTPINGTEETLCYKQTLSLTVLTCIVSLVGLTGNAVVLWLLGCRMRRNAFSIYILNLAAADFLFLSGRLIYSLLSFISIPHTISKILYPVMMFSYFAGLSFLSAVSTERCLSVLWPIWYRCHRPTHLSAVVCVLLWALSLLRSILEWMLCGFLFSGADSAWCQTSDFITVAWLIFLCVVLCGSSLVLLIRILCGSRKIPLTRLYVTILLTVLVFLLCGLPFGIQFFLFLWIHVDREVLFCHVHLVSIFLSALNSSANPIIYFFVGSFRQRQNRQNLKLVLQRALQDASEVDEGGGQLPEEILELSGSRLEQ
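Test system: Stable human MrgX1 HEK293 cell line | Schedule: Overnight plating before 1 h dye loading | Read-out basis: Baseline-normalised fluorescence change ratio, B-scored | Detection: Kinetic calcium dye fluorescence, Fluo-4 NW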
MrgX1 allo act: positive allosteric modulators of MrgX1, primary screen, HEK293 cells, Fluo-4 calcium flux. AID 588675, 2011. 310,000 tested, 0.63% active. FDSS; hits give high values. B-score at 10 µM;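 active means plate-corrected calcium response at least 3 library SD above typical, normal starting fluorescence, not activating the receptor alone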;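 further: compound read alongside a low EC10 to EC30 dose of BAM8-22 agonist; peak minus trough fluorescence over baseline measured at the second addition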
RGS4 block: RGS4 inhibitors, primary screen, cell-based, HEK293 M3R inducible RGS4, calcium flux; B-score at 10 µM; AID 463165, 2010; 310,000 tested, 0.45% active; Fluo-4 calcium flux; hits give high values; triggered by carbachol at its EC20;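 active means B-score, a plate-corrected calcium signal, over three deviations above library mean, with baseline fluorescence within five deviations of library mean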;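 further: RGS4 expression induced by doxycycline in cells with stable M3 receptor; B-score is computed from the integrated fluorescence ratio over baseline after carbachol; higher B-score means a larger calcium signal and so more RGS4 inhibition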
Target sequence (P49798 whole entry, looked up): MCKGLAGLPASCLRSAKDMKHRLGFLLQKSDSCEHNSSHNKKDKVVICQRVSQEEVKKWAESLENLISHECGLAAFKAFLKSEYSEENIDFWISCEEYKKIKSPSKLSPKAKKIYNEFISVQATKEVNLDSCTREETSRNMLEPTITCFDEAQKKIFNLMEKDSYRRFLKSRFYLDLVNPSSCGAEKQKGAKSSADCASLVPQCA
MrgX1 antag: antagonists of human MrgX1 receptor, primary screen, HEK293 cells, Fluo-4 calcium flux; 310,000 tested, 1.3% active; B-score at 10 µM; BAM8-22 antagonism; hits give low values; Mas-related G-protein coupled receptor member X1 (Homo sapiens), Q96LB2;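 active means calcium-response B-score plate-corrected more than 3 library SD below zero, starting fluorescence within 5 deviations, no agonist response on first addition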;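 further: peak minus trough fluorescence over baseline after final BAM8-22 challenge near maximal dose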
RGS4 pot: RGS4 potentiators or activators, primary screen, cell-based, HEK293 M3R inducible RGS4, calcium flux; carbachol calcium flux Fluo4; hits give low values; B-score at 10 µM; 310,000 tested, 0.92% active;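 active means B-score of the integrated calcium signal more than 4 SD below the library mean, with starting fluorescence not abnormally high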;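 further: negative B-score means reduced calcium response which marks RGS4 activation or potentiation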
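Material: M3R-expressing HEK293 line, RGS4 induced by doxycycline | Schedule: Overnight RGS4 induction, 30 min dye load 37 °C, 20 min compound RT | Measured by: Fluo4 fluorescence kinetic imaging of calcium | Read-out: Integrated calcium ratio converted to B score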
The depositor's hits bear a star; i = inactive; . = no result shown.

SMILES	MrgX1 agonist	MrgX1 allo act	RGS4 block	MrgX1 antag	RGS4 pot
Cn1c(=O)c(=O)n(C)c2cc(S(=O)(=O)N3CCC(Cc4ccccc4)CC3)ccc21	i	i	i	i	i
COc1ccc(S(=O)(=O)Cc2ccc(C(=O)N3CCN(c4cc(Cl)ccc4C)CC3)o2)cc1	i	i	i	i	-8.2*
c1ccc(-c2ccc3ccccc3n2)cc1	i	i	i	i	i
COc1cccc2c1C(=O)C=C(C)C2=O	i	i	i	-7.7*	-7.1*
COc1ccc(-c2cc(C(=O)N/N=C/c3cccnc3)c3cc(C)cc(C)c3n2)cc1	i	i	i	i	i
COc1ccc(/C=C(/C(=O)c2ccc(Cl)cc2Cl)n2cncn2)cc1	35*	i	i	i	i
N#C/C(=C(/O)COC(=O)Cc1c[nH]c2ccccc12)c1nc2ccccc2[nH]1	i	i	i	-4.9*	i
CSc1nnc(C)c(=O)n1COC(=O)c1ccc([N+](=O)[O-])cc1	i	12*	i	i	i
CC(=O)Oc1c(Cl)cc(Cl)cc1/C=C/c1ccc2ccccc2n1	i	i	i	-8.3*	i
O=C(/C=C\c1ccc2c(c1)OCO2)CC1(O)C(=O)Nc2ccccc21 (stereo not drawn)	i	i	i	i	i
CC(=O)Nc1ccc(S(=O)(=O)Nc2cc(-c3ccccc3)nn2C)cc1	i	i	i	i	i
CC1(C)CC(=O)C2=C(C1)OC1=C(C(=O)CC(C)(C)C1)C2c1ccc(O)cc1O	36*	i	i	i	i
O=C(CN1CCCCC1)N1c2ccccc2Oc2ccccc21	i	i	i	i	-7.5*
CCOC(=O)c1ccc(Nc2nc(N)c3cc(OC)c(OC)cc3n2)cc1	i	i	i	i	i
CN(C)CC(=O)N1c2ccccc2CCc2ccc(NC(=O)c3ccc(N)cc3)cc21	i	i	i	i	i
Cc1ccc(S(=O)(=O)Oc2ccc(/C=C3\C(=N)N4N=C(S(C)(=O)=O)SC4=NC3=O)cc2)cc1	i	i	i	i	i
Cc1sc(NC(=O)C2CCCCC2C(=O)O)c(C(N)=O)c1-c1ccc(C(C)C)cc1 (stereo not drawn)	54*	i	i	i	i
O=C1CCCN1CCCNc1ncnc2c1[nH]c1ccc(Cl)cc12	37*	i	i	i	i
COc1ccc(CN2C(=O)c3cccnc3C2=O)cc1S(=O)(=O)NC1CCCCC1	i	i	i	i	i
Cc1cccc(C)c1C(OCCN(C)C)C1CCCCC1 (stereo not drawn)	i	i	i	i	-7.4*
COc1ccc(COc2ncnc3ccc(Br)cc23)cc1F	i	i	i	i	i
CCOc1ccccc1CNC(=O)Cn1ccc2cc(S(=O)(=O)N3CCCC3)ccc21	i	i	i	i	i
CC(C)CN1C(=S)SC(C)(C)C1n1oc(=O)n(-c2ccc(Cl)cc2)c1=O (stereo not drawn)	i	i	i	i	-11*
CCN(CC(=O)NCc1cccs1)C(=O)C1CC(=O)N(c2ccc(OC)cc2OC)C1 (stereo not drawn)	i	i	i	-4.8*	i
CCOc1cc(/C=N/NC(=O)Cn2nc([N+](=O)[O-])cc2C)ccc1OCc1ccc(F)cc1	i	i	i	-4.9*	i
SMILES	MrgX1 agonist	MrgX1 allo act	RGS4 block	MrgX1 antag	RGS4 pot
N#C/C(C(N)=O)=c1/ccc2c(c1)N1C3=C(CCCC3)CC3CCCCC31N=2 (stereo not drawn)	i	i	i	i	-8.8*
CC(C)COc1cccc(-c2cc(C(=O)N/N=C/c3ccncc3)c3ccccc3n2)c1	i	i	i	i	-7.4*
O=C(CCN1CCC(c2ccc(Cl)s2)=N1)c1ccc(Cl)s1	i	i	i	-4.9*	i
Cc1ccc(NC(=S)N2CCN(S(C)(=O)=O)CC2)cc1Cl	i	i	i	i	i
Cc1ccc(-n2c(SCC(N)=O)nnc2-c2ccccn2)cc1	i	i	i	i	i
CN(C)c1ccc(/C=C/C(=O)c2cccnc2)cc1	i	i	i	i	i
COC(=O)Nc1ccc([N+](=O)[O-])cc1OC	i	i	i	-7.4*	i
CCN=c1scc(-c2ccc3c(c2)NC(=O)CO3)n1N=C1CCCC1	i	i	i	i	i
Cc1onc(-c2ccccc2)c1C(=O)NC(=S)NNC(=O)c1ccc(O)cc1O	i	i	i	i	i
CCN1CCN(CCNC(=O)c2ccc(/C=C3/Sc4ccccc4N(Cc4ccccc4C)C3=O)cc2)CC1	.	.	i	.	-8.4*
Cc1cc(C)c(S(=O)(=O)c2ccc(Cl)cc2C)c(Cl)n1	i	i	i	i	i
CC(C)CCOc1ccc(C(=O)NCC(c2ccco2)N(C)C)cc1 (stereo not drawn)	i	i	i	i	-7.5*
O=C(NC(=S)Nc1ccc(Cl)cn1)c1cc([N+](=O)[O-])ccc1N1CCOCC1	i	i	i	i	i
O=C(O)Cn1cc(/C=c2/sc3nc4ccccc4n3c2=O)c2ccccc21	27*	i	i	i	i
O=C(c1ccc2c(c1)OCCCO2)N1CCCCC1	i	i	i	i	i
CCCCOc1ccc(OC(=O)Nc2cc(Cl)ccc2OC)cc1	i	i	i	i	i
O=C(Nc1ccc(C(O)(C(F)(F)F)C(F)(F)F)cc1)c1ccc(Cl)c([N+](=O)[O-])c1	i	i	i	i	-8.8*
Cc1ccc(C2C3CN(C(C)C)CC=C3C(C#N)=C(N)C2(C#N)C#N)cc1 (stereo not drawn)	i	i	i	i	-7.1*
C=CC[n+]1c(-c2ccc(OCC)cc2)csc1NNC(=O)Nc1ccccc1	i	i	i	-6.2*	i
O=C(COc1ccccc1F)NNC(=O)c1cccc(-n2cccc2)c1	i	i	i	-5*	i
Cc1ccccc1Cn1ccc(NC(=O)CCSc2nc(-c3ccco3)cc(C(F)(F)F)n2)n1	i	i	i	i	i
Cc1cccc(CNC(=O)c2ccc(NC(=O)C3=CSCCO3)cc2)c1	i	i	i	i	i
Cc1ccc(C)c(NC(NC(=O)c2ccccn2)C(Cl)(Cl)Cl)c1 (stereo not drawn)	i	i	i	i	i
